Experimental findings from ChEMBL document CHEMBL1772938, “Optimization of 3-(phenylthio)quinolinium compounds against opportunistic fungal pathogens” (Eur J Med Chem, 2011) are described below.

The subject of data set [1] is Candida albicans. In words: Antimicrobial activity against Candida albicans ATCC 90028 by alamar blue assay. The data set is classed as functional, organism-based.
For data set [2], the system named is Pichia kudriavzevii. The experiment in a line: Antimicrobial activity against Candida krusei ATCC 6258 by alamar blue assay. In kind it is functional, organism-based.
Data set [3] has as its system Candida albicans. The experiment in a line: Antimicrobial activity against Candida albicans ATCC 90028 by CLSI method. The data set is classed as functional. The method in brief: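 C. albicans inoculum was made to the 0.5 McFarland standard in Sabouraud dextrose broth or RPMI 1640. Samples came from DMSO stocks serially diluted in saline, in duplicate, starting at a final 20 μg/mL. Plates were read at OD 630 nm before and after incubation. IC50 came from the % growth versus concentration plot; MIC was the lowest concentration with no visible growth. Included: growth, solvent and blank controls, plus amphotericin B.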

In data set [4] the test system is Nakaseomyces glabratus. In words: Antimicrobial activity against Candida glabrata ATCC 90030 by alamar blue assay. In kind it is functional, organism-based.
In data set [5] the test system is Pichia kudriavzevii. The experiment in a line: Antimicrobial activity against Candida krusei ATCC 6258 by CLSI method. In kind it is functional. The method in brief: (§1)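 Modified CLSI microdilution. DMSO samples were serially diluted in saline and tested in duplicate against inoculum adjusted by the 0.5 McFarland standard. The final test range started at 20 μg/mL. Plates were read before and after incubation. IC50 came from % growth versus concentration; MIC was the lowest concentration without visible growth. Growth, solvent, blank and amphotericin B controls were on each plate.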

Data set [6] relates to Aspergillus fumigatus. In words: Antimicrobial activity against Aspergillus fumigatus ATCC 90906 by alamar blue assay. The data set is classed as functional, organism-based. The method in brief:
(§2)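 Modified CLSI broth microdilution. DMSO stocks were serially diluted in saline and run in duplicate. Inoculum was set by the 0.5 McFarland standard in YM broth for MIC, or in RPMI-1640 + 5% Alamar Blue for IC50. The top final concentration was 20 μg/mL. Fluorescence (544ex/590em) was read before and after incubation. IC50 was taken from % growth versus concentration; MIC was read visually as no blue-to-pink change.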

The nature of data set [7]: Selectivity index, ratio of TC50 for african green monkey Vero cells to IC50 for Cryptococcus neoformans ATCC 90113. Conditions: read-out: Selectivity Index. The data set is classed as toxicity, cell-based.
Data set [8] deals with Cryptococcus neoformans. In words: Antimicrobial activity against Cryptococcus neoformans ATCC 90113 by alamar blue assay. The data set is classed as functional, organism-based.
For data set [9], the system named is Vero. In words: Cytotoxicity against african green monkey Vero cells at 10 ug/ml after 48 hrs by neutral red assay. In kind it is cell-based. Conditions: chlorocebus sabaeus. The method in brief: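 VERO kidney cells were seeded at 25,000 cells/well and incubated 24 h. Samples were added up to 10 μg/mL and incubated a further 48 h. Viable cells were counted by neutral red uptake. IC50 came from growth-inhibition dose curves. Doxorubicin was the positive control and DMSO the vehicle control.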

The subject of data set [10] is Aspergillus fumigatus. The experiment in a line: Antimicrobial activity against Aspergillus fumigatus ATCC 90906 by CLSI method. In kind it is functional. The essentials: as §2
Data set [11] relates to Cryptococcus neoformans. The experiment in a line: Antimicrobial activity against Cryptococcus neoformans ATCC 90113 by CLSI method. In kind it is functional. The method in brief: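 C. neoformans in Sabouraud dextrose broth, inoculum per the 0.5 McFarland standard. Saline serial dilutions of DMSO samples were tested in duplicate, with a final top concentration of 20 μg/mL. OD 630 nm was read before and after incubation. IC50 was derived from % growth versus concentration. MIC was judged visually as the lowest concentration with no detectable growth. Amphotericin B served as the drug control.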

Data set [12] concerns Nakaseomyces glabratus. In words: Antimicrobial activity against Candida glabrata ATCC 90030 by CLSI method. In kind it is functional. The essentials:
as §1

Regarding `FC(F)(F)c1ccccc1Sc1cc2ccccc2[n+](CCCCCC2CCCCC2)c1.[I-]`, the IC50 in data set [1] came to 1.1 µg/mL; in data set [2], 1.1 µg/mL; in data set [4], 3 µg/mL; in data set [6] it was 1.8 µg/mL; in data set [8], 0.3 µg/mL. Moreover, the MFC turned out to be 2.5 µg/mL in [3]; 1.3 µg/mL in data set [5]; 5 µg/mL in [10]; 1.3 µg/mL in [11]; 10 µg/mL in [12]. Further, the MIC in [3] came out at 2.5 µg/mL; in data set [5], 1.3 µg/mL; in data set [10], 5 µg/mL; in [11], 0.6 µg/mL; in data set [12], 5 µg/mL. Besides, in [7], the selectivity ratio is > 33. For the same compound, the Activity entry in data set [9] is “Non-toxic”.
